Experimental data published in ChEMBL document CHEMBL3867444, “Design and synthesis of new potent PTP1B inhibitors with the skeleton of 2-substituted imino-3-substituted-5-heteroarylidene-1,3-thiazolidine-4-one: Part I” (Eur J Med Chem, 2016).

Assays:
[1] = target: T1, M-phase inducer phosphatase 2 (Homo sapiens, UniProt P30305); assay: Inhibition of human recombinant GST-tagged CDC25B assessed as reduction in dephosphorylation of florigenic phosphatase substrate preincubated for 1 hr followed by substrate addition measured after 1 hr by fluorescence assay
T1 sequence (P30305 whole entry): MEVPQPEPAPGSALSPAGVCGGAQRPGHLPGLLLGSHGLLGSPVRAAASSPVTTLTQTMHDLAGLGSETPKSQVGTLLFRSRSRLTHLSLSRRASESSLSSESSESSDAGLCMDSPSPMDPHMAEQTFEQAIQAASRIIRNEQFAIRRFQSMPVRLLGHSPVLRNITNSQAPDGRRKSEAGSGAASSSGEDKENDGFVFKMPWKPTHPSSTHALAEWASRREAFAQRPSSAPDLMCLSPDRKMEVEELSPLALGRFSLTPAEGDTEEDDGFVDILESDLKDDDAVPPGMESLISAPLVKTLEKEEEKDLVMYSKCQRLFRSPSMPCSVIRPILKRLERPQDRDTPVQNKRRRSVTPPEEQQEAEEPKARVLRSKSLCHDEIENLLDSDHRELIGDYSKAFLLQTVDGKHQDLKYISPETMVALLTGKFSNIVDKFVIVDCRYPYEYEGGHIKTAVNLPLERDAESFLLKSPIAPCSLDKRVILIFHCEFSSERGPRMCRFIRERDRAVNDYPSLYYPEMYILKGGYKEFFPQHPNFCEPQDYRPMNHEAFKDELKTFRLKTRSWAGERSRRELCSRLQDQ
How it was run: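 Purified GST-CDC25B fusion protein was preincubated with compound for 1 h, then fluorescein diphosphate (5mM) was added. Fluorescence was read within the linear range of the reaction after 1 h at room temperature. Na₃VO₄ served as positive control and DMSO as negative control.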

[2] = target: T2, Tyrosine-protein phosphatase non-receptor type 1 (Homo sapiens) (UniProt P18031); assay: Inhibition of human recombinant GST-tagged PTP1B catalytic domain expressed in Escherichia coli BL21-[…] plus (DE3) at 20 ug/ml using pNPP as substrate relative to control
T2 sequence (whole entry): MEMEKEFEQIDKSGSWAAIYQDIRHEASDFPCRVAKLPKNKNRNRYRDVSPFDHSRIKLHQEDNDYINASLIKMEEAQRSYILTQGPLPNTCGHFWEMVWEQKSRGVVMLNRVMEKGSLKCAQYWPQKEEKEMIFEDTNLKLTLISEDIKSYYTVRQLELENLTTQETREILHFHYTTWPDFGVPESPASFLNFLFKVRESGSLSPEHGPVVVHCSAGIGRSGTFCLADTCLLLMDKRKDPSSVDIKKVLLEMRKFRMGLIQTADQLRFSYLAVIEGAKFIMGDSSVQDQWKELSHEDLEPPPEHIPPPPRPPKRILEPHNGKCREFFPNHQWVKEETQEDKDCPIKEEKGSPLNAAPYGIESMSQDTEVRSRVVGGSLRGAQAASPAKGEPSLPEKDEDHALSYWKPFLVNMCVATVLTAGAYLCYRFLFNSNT

[3] = target: T2, Tyrosine-protein phosphatase non-receptor type 1 (Homo sapiens); assay: Inhibition of human recombinant GST-tagged PTP1B catalytic domain expressed in Escherichia coli BL21-[…] plus (DE3) at 5 ug/ml using pNPP as substrate relative to control
[4] = target: T3, M-phase inducer phosphatase 2 (Homo sapiens) (UniProt P30305); assay: Inhibition of human recombinant GST-tagged CDC25B assessed as reduction in dephosphorylation of florigenic phosphatase substrate at 5 ug/ml preincubated for 1 hr followed by substrate addition measured after 1 hr by fluorescence assay relative to control
T3 sequence (whole entry): T1 sequence (P30305 whole entry)

[5] = target: T4, Tyrosine-protein phosphatase non-receptor type 1 (Homo sapiens, UniProt P18031); assay: Inhibition of human recombinant GST-tagged PTP1B catalytic domain expressed in Escherichia coli BL21-[…] plus (DE3) using pNPP as substrate
T4 sequence (P18031 whole entry): T2 sequence (whole entry)

[6] = target: T4, Tyrosine-protein phosphatase non-receptor type 1; assay: Inhibition of PTP1B (unknown origin)

| Compound | IC50 [1] [µM] | inhibition [2] [%] | inhibition [3] [%] | inhibition [4] [%] | IC50 [5] [µM] | IC50 [6] [µM] |
| --- | --- | --- | --- | --- | --- | --- |
| SODIUM ORTHOVANAD | 0.91 |  |  |  |  |  |
| CCOC(=O)c1c(C)[nH]c(/C=C2\S/C(=N\c3ccccc3F)N(c3ccccc3F)C2=O)c1C | 3.66 | 98.3 | 45 | 64.2 |  |  |
| CCOC(=O)c1c(C)[nH]c(/C=C2\S/C(=N\c3ccc(F)cc3)N(c3ccc(F)cc3)C2=O)c1C | 2.87 | 94.5 | 82.7 | 84.7 | 6.09 |  |
| CCOC(=O)c1c(C)[nH]c(/C=C2\S/C(=N\c3ccc(C)cc3)N(c3ccc(C)cc3)C2=O)c1C |  | 28.4 |  |  |  |  |
| CCOC(=O)c1c(C)[nH]c(/C=C2\S/C(=N/O)N(C(C)C)C2=O)c1C | 5.83 | 95.8 | 49 | 80.2 |  |  |
| Cc1cc(I)cc2c1NC(c1cccc(N)c1)C1CC=CC21 (stereo not given) |  |  |  |  |  | 7.5 |
| CC(C)N1C(=O)/C(=C/c2ccc(OCCN(C)c3ccccn3)cc2)S/C1=N\O | 2.47 | 67.5 | 19.3 | 98.5 |  |  |
| CC/N=C1\S/C(=C\c2ccc(OCCN(C)c3ccccn3)cc2)C(=O)N1CC |  | 42.1 |  |  |  |  |
| CCOC(=O)c1c(C)[nH]c(/C=C2\S/C(=N\c3ccccc3)N(c3ccccc3)C2=O)c1C | 1.66 | 99.9 | 81.1 | 83.7 | 8.66 |  |
| CCOC(=O)c1c(C)[nH]c(/C=C2\S/C(=N\c3cccc(F)c3)N(c3cccc(F)c3)C2=O)c1C | 3.39 | 96.3 | 74.2 | 82.8 | 6.83 |  |
| CCOC(=O)c1c(C)[nH]c(/C=C2\S/C(=N\c3ccc(OC)cc3)N(c3ccc(OC)cc3)C2=O)c1C | 2.74 | 98.7 | 47.7 | 76.5 |  |  |
